The record followed here is ChEMBL document CHEMBL1142068, “Reduced susceptibility to polyenes associated with a missense mutation in the ERG6 gene in a clinical isolate of Candida glabrata with pseudohyphal growth” (2007).

Values after ≈ are worked out from the molar mass of the structure shown. Active and inactive are the calls of the source. The rule behind the calls is not given here.

Experiment [1] has as its system Nakaseomyces glabratus. Put plainly: Antimicrobial activity against Candida glabrata 21231 isolate by E-test. It counts as functional.
The subject of experiment [2] is Nakaseomyces glabratus. The experiment in a line: Antimicrobial activity against polyene-resistant Candida glabrata 21229 isolate by E-test. The class given is functional.
For experiment [3], the system named is Nakaseomyces glabratus. The experiment in a line: Susceptibility of polyene-resistant Candida glabrata 21229 isolate at 1 ug by disk diffusion method. It counts as functional. In a few lines:
(§1)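 Disk diffusion on Casitone agar (pH 7.2, chloramphenicol 0.5 g/liter) with drug tablets. Tablet drug contents: voriconazole 1 μg, itraconazole 8 μg, amphotericin B/miconazole/clotrimazole 10 μg, fluconazole/ketoconazole 15 μg, nystatin 50 μg. Read-out is growth inhibition zone diameter (mm), mean of triplicates. Isolates were compared by Wilcoxon-Mann-Whitney test, unilateral α = 0.05.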
In general terms: Agar diffusion results depend on both activity and mobility in agar.

The test system of experiment [4] is Nakaseomyces glabratus. The experiment in a line: Susceptibility of Candida glabrata 21231 isolate at 10 ug by disk diffusion method. Conditions: read-out: IZ. The class given is functional. In a few lines:
(§2)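 Disk diffusion was run on Casitone agar (pH 7.2) with Neosensitab tablets. Tablets held 10 μg for amphotericin B, econazole, miconazole and clotrimazole, and 8 μg for itraconazole. Read-out is the inhibition-zone diameter in mm, as the mean of triplicates. Isolates were compared by Wilcoxon-Mann-Whitney test, unilateral α = 0.05.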

The subject of experiment [5] is Nakaseomyces glabratus. Put plainly: Susceptibility of polyene-resistant Candida glabrata 21229 isolate at 10 ug by disk diffusion method. It counts as functional. The following applies: read-out: IZ. In a few lines:
as §1

Experiment [6] concerns Nakaseomyces glabratus. Put plainly: Growth inhibition of Candida glabrata 21231 isolate in YEPD agar plates at 4 mg/ml. The class given is functional, organism-based. The gist of the method:
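Dye susceptibility on YEPD agar plates with dye at increasing levels from 0.1 to 4 mg/ml. Inocula ranged from 2 × 10^6 to 2 × 10^2 cells. The read-out is the minimum dye concentration that inhibited growth of the same quantity of cells.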

The test system of experiment [7] is Nakaseomyces glabratus. The experiment in a line: Growth inhibition of polyene-resistant Candida glabrata 21229 isolate in YEPD agar plates at 4 mg/ml. The class given is functional, organism-based.
For experiment [8], the system named is Nakaseomyces glabratus. The experiment in a line: Susceptibility of Candida glabrata 21231 isolate at 15 ug by disk diffusion method. The class given is functional. Conditions: read-out: IZ. The gist of the method: as §1
Experiment [9] concerns Nakaseomyces glabratus. The experiment in a line: Susceptibility of polyene-resistant Candida glabrata 21229 isolate at 15 ug by disk diffusion method. It counts as functional. The following applies: read-out: IZ. In a few lines: as §1
Experiment [10] concerns Nakaseomyces glabratus. The experiment in a line: Susceptibility of Candida glabrata 21229F34 isolate with URA3 by disk diffusion method. The class given is functional.
Experiment [11] concerns Nakaseomyces glabratus. The experiment in a line: Susceptibility of Candida glabrata 21229C218 isolate expressing ERG6 gene by disk diffusion method. The class given is functional. In a few lines: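 Complemented ura3 derivative carrying a plasmid-borne ERG6 copy was selected on selective medium. Amphotericin B susceptibility was tested by disk diffusion on Casitone agar (pH 7.2) with Neosensitab tablets. Read-out is the growth-inhibition zone diameter in mm.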

Experiment [12] relates to Nakaseomyces glabratus. The experiment in a line: Susceptibility of polyene-resistant Candida glabrata 21229 isolate by disk diffusion method. The class given is functional. In a few lines: as §1
Experiment [13] deals with Nakaseomyces glabratus. The experiment in a line: Susceptibility of Candida glabrata 21231 isolate at 8 ug by disk diffusion method. The class given is functional. The following applies: read-out: IZ. In a few lines:
as §2

Experiment [14] concerns Nakaseomyces glabratus. The experiment in a line: Susceptibility of polyene-resistant Candida glabrata 21229 isolate at 8 ug by disk diffusion method. It counts as functional. The following applies: read-out: IZ. In a few lines: as §1
In experiment [15] the test system is Nakaseomyces glabratus. The experiment in a line: Susceptibility of Candida glabrata 21231 isolate at 50 ug by disk diffusion method. The class given is functional, organism-based. The gist of the method:
as §1

In experiment [16] the test system is Nakaseomyces glabratus. The experiment in a line: Susceptibility of polyene-resistant Candida glabrata 21229 isolate at 50 ug by disk diffusion method. The class given is functional, organism-based. The gist of the method:
as §1

Usually MIC stands for the lowest concentration that inhibits growth of the organism. A higher MIC goes with a need for much substance. As for `CC[C@H](C)C[C@H](C)CCCCCCCCC(=O)N[C@H]1C[C@@H](O)[C@@H](NCCN)NC(=O)[C@@H]2[C@@H](O)CCN2C(=O)[C@H]([C@H](O)CCN)NC(=O)[C@H]([C@H](O)[C@@H](O)c2ccc(O)cc2)NC(=O)[C@@H]2C[C@@H](O)CN2C(=O)[C@H]([C@@H](C)O)NC1=O` [CASPOFUNGIN], the MIC in the experiment on Nakaseomyces glabratus [1] was found to be 0.023 µg/mL (≈ 0.021 µM); against Nakaseomyces glabratus [2] it was 0.024 µg/mL (≈ 0.022 µM).
Turning to `C[C@@H](c1ncncc1F)[C@](O)(Cn1cncn1)c1ccc(F)cc1F` [VORICONAZOLE], the zone of inhibition at 1 µg/disc is 43 mm in the experiment on Nakaseomyces glabratus [3] (Nakaseomyces glabratus, 21229, read-out: IZ) and 43 mm with Nakaseomyces glabratus [3] (read-out: IZ). Further, the MIC in the experiment with Nakaseomyces glabratus [1] worked out at 0.125 µg/mL (≈ 0.358 µM); with Nakaseomyces glabratus [2] it was 0.047 µg/mL (≈ 0.135 µM).
Consider `Clc1ccc(COC(Cn2ccnc2)c2ccc(Cl)cc2Cl)c(Cl)c1` (stereo not drawn) [MICONAZOLE], for which the zone of inhibition at 10 µg/disc with Nakaseomyces glabratus [4] came out at 18 mm; in the experiment with Nakaseomyces glabratus [5], 30 mm.
Turning to `Nc1c(/N=N/c2ccc(-c3ccc(/N=N/c4cc(S(=O)(=O)O)c5ccccc5c4N)cc3)cc2)cc(S(=O)(=O)O)c2ccccc12`, the result in the experiment on Nakaseomyces glabratus [6] and in the experiment with Nakaseomyces glabratus [7] was inactive.
With `OC(Cn1cncn1)(Cn1cncn1)c1ccc(F)cc1F` [FLUCONAZOLE], the values for the zone of inhibition at 15 µg/disc with Nakaseomyces glabratus [8] and in the experiment with Nakaseomyces glabratus [9] were 20 mm and 50 mm, respectively. Further, the results for the minimum inhibitory concentration (MIC) with Nakaseomyces glabratus [1] and against Nakaseomyces glabratus [2] were 3.7 µg/mL (≈ 12.1 µM) and 1 µg/mL (≈ 3.27 µM), respectively.
Consider `C[C@@H]1[C@H](O)[C@@H](C)/C=C/C=C/C=C/C=C/C=C/C=C/C=C/[C@H](O[C@@H]2O[C@H](C)[C@@H](O)[C@H](N)[C@@H]2O)C[C@@H]2O[C@](O)(C[C@@H](O)C[C@@H](O)[C@H](O)CC[C@@H](O)C[C@@H](O)CC(=O)O[C@H]1C)C[C@H](O)[C@H]2C(=O)O` [AMPHOTERICIN B], for which the results for the zone of inhibition at 10 µg/disc in the experiment with Nakaseomyces glabratus [4] and in the experiment on Nakaseomyces glabratus [5] were 34 mm and 13 mm, respectively. The results for the minimal inhibitory concentration (MIC) in the experiment with Nakaseomyces glabratus [1] and in the experiment on Nakaseomyces glabratus [2] were 0.029 µg/mL (≈ 0.0314 µM) and 1.3 µg/mL (≈ 1.41 µM), respectively. In addition, the figures for the “inhibition zone (IZ)” value in the experiment with Nakaseomyces glabratus [10], with Nakaseomyces glabratus [11] and in the experiment with Nakaseomyces glabratus [12] were 16 mm, 30 mm and 16 mm, respectively.
Turning to `CCC(C)n1ncn(-c2ccc(N3CCN(c4ccc(OCC5COC(Cn6cncn6)(c6ccc(Cl)cc6Cl)O5)cc4)CC3)cc2)c1=O` (stereo not drawn) [ITRACONAZOLE], the zone of inhibition at 8 µg/disc with Nakaseomyces glabratus [13] stood at 16 mm; in the experiment with Nakaseomyces glabratus [14], 30 mm. For the same compound, the minimal inhibitory concentration (MIC) was 18.7 µg/mL (≈ 26.5 µM) in the experiment on Nakaseomyces glabratus [1] and 1.8 µg/mL (≈ 2.55 µM) against Nakaseomyces glabratus [2].
As for `Clc1ccccc1C(c1ccccc1)(c1ccccc1)n1ccnc1` [CLOTRIMAZOLE], the results for the zone of inhibition at 10 µg/disc in the experiment on Nakaseomyces glabratus [4] and with Nakaseomyces glabratus [5] were 26 mm and 40 mm, respectively.
Consider `CC(=O)N1CCN(c2ccc(OCC3COC(Cn4ccnc4)(c4ccc(Cl)cc4Cl)O3)cc2)CC1` (stereo not drawn) [KETOCONAZOLE], for which the zone of inhibition at 15 µg/disc amounted to 24 mm with Nakaseomyces glabratus [8] and 50 mm in the experiment with Nakaseomyces glabratus [9]. Moreover, the MIC against Nakaseomyces glabratus [1] was determined as 0.136 µg/mL (≈ 0.256 µM); with Nakaseomyces glabratus [2], 0.034 µg/mL (≈ 0.064 µM).
Turning to NYSTATIN, the results for the inhibition zone (IZ) in the experiment with Nakaseomyces glabratus [15] and in the experiment with Nakaseomyces glabratus [16] were 34 mm and 16 mm, respectively.
